Broadly, the inhibition is the relative decrease from the control value, in per cent. The IC50 is the midpoint of a concentration-inhibition curve. What is called pIC50 is the IC50 on a negative log10 scale, so that one unit is a factor of ten.

One data set deals with ALR1. In words: Inhibition of Wistar rat kidney ALR1 assessed as reduction in NADPH consumption using sodium D-glucuronate as substrate at 100 uM incubated for 1 min and measured up to 4 mins by spectrophotometric analysis relative to control. It is filed as tissue-based. The note with it: rat kidney ALR1 (aldehyde reductase) enzyme, probe sodium D-glucuronate. The method in brief: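 Enzyme: ALR1 isolated from rat kidneys. Activity was followed spectrophotometrically as NADPH consumption at 340 nm and expressed as decrease in O.D./s/mg protein. Inhibition is given as % of enzyme inhibition at 100 μM inhibitor.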

Data set [1] in a line: Inhibition of Wistar rat kidney ALR1 assessed as reduction in NADPH consumption using sodium D-glucuronate as substrate incubated for 1 min and measured up to 4 mins by spectrophotometric analysis. The data set is classed as tissue-based. The method in brief:
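Aldehyde reductase (ALR1) was isolated from rat kidneys. Activity was monitored spectrophotometrically by NADPH consumption at 340 nm, expressed as decrease in O.D./s/mg protein. The IC50 was determined from inhibition of this activity.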

Data set [2] is described as follows: Inhibition of Wistar rat lens ALR2 assessed as reduction in NADPH consumption using D,L-glyceraldehyde as substrate incubated for 1 min and measured up to 4 mins by spectrophotometric analysis. The data set is classed as tissue-based. Summed up:
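ALR2 was isolated from rat eye lenses and assayed for reduction of D,L-glyceraldehyde. NADPH consumption was read spectrophotometrically at 340 nm, with activity expressed as decrease in O.D./s/mg protein. The IC50 was derived from inhibition of this activity.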

The species named for data set [3] is Rattus norvegicus. In words: Selectivity index, ratio of IC50 for Wistar rat kidney ALR1 to IC50 for Wistar rat lens ALR2. The method in brief:
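Selectivity factor S_F = IC50(ALR1)/IC50(ALR2). ALR1 came from rat kidneys and ALR2 from rat eye lenses with D,L-glyceraldehyde as substrate. Both were assayed spectrophotometrically by NADPH consumption at 340 nm.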

For data set [4], the species on record is Rattus norvegicus. Briefly: Potency index, ratio of IC50 of OTI-6 to IC50 of compound for inhibition of Wistar rat lens ALR2 assessed as reduction in NADPH consumption using D,L-glyceraldehyde as substrate incubated for 1 min and measured up to 4 mins by spectrophotometric analysis. The data set is classed as tissue-based.

For the compound `O=C(O)Cn1c2ccccc2c2nn(Cc3ccccc3C(=O)O)c(=O)nc21`, in the data set with ALR1, the inhibition at 4 min, 100 µM was 62%. Further, the IC50 in data set [1] was found to be 59000 nM. For the same compound, in data set [2], the concentration for half-maximal inhibition (IC50) amounted to 139 nM and the pIC50 came out at 6.86. Moreover, the Ratio IC50 in the data set listed under Rattus norvegicus [3] stood at 424.
Take `O=C(O)Cn1c2ccccc2c2nn(Cc3ccccc3CO)c(=O)nc21`: the Ratio IC50 was 2 in the data set filed under Rattus norvegicus [4] and greater than 410 in the data set filed under Rattus norvegicus [3]. Further, in the data set with ALR1, the inhibition at 4 min, 100 µM was 33%. Moreover, the IC50 is greater than 100000 nM in data set [1] and 241 nM in data set [2]. For the same compound, in data set [2], the negative-log IC50 (pIC50) worked out at 6.61.
For the compound `NC(=O)c1ccccc1Cn1nc2c3ccccc3n(CC(=O)O)c2nc1=O`, the Ratio IC50 in the data set listed under Rattus norvegicus [4] is 2; in the data set filed under Rattus norvegicus [3], greater than 424. For the same compound, the inhibition at 4 min, 100 µM in the data set with ALR1 was determined as 50%. Besides, the IC50 in data set [1] is greater than 100000 nM; in data set [2], 236 nM. The pIC50 in data set [2] worked out at 6.63.
For the compound `O=C(O)Cn1c2ccccc2c2nn(Cc3ccccc3)c(=O)nc21`, in the data set with ALR1, the inhibition at 4 min, 100 µM was found to be 38%. The 50% inhibitory concentration (IC50) in data set [1] was greater than 100000 nM. Further, in data set [2], the IC50 was determined as 434 nM and the negative-log IC50 (pIC50) is 6.36. The Ratio IC50 in the data set listed under Rattus norvegicus [3] is greater than 230.
For `N#Cc1ccccc1Cn1nc2c3ccccc3n(CC(=O)O)c2nc1=O`, the inhibition at 4 min, 100 µM in the data set with ALR1 came to 51%. Also, the IC50 in data set [1] was greater than 100000 nM; in data set [2] it was 76 nM. For the same compound, the pIC50 in data set [2] came out at 7.12. Further, the Ratio IC50 in the data set filed under Rattus norvegicus [3] is greater than 1330.

These data come from ChEMBL document CHEMBL4673344, “Novel substituted N-benzyl(oxotriazinoindole) inhibitors of aldose reductase exploiting ALR2 unoccupied interactive pocket” (Bioorg Med Chem, 2021).
